Assay results collected from several papers.
Each line is one published result; the experiments were not run side by side.
Cell line: A549
Effect on: cell growth or viability

Structure (SMILES) | test | conditions | IC50
O=C(Nc1ccc(Cl)cc1)Nc1nc2cc(-c3ccc4ncn(CCN5CCOCC5)c(=O)c4c3)ccc2s1 | MTT | 72 h | > 20 µM
O=C(N[C@@H](CSCc1nc2cc([N+](=O)[O-])ccc2[nH]1)C(=O)NO)c1ccccc1 | MTT | 48 h | < 500 µM
COc1cccc2c1C(=O)c1c(O)c3c(c(O)c1C2=O)C[C@@](O)(C(=O)CO)C[C@@H]3O[C@H]1C[C@H](N)[C@H](O)[C@H](C)O1 | MTT | 48 h | 5.95 µM
O=C(Nc1cc(C(F)(F)F)cc(C(F)(F)F)c1)Nc1nc2cc(-c3ccc4ncn(Cc5ccccc5)c(=O)c4c3)ccc2s1 | MTT | 72 h | 5.37 µM
CN(C)C(=O)Nc1nc2c(Cl)cc(Cl)cc2c(=O)n1-c1ccccc1 | MTT | 48 h | > 200 µM
OC1CCN(c2ccc(/C=N/NC(=S)Nc3ccc(Br)cc3)cc2)CC1 | MTT | 24 h | 1.85 µM
O=C(O)c1ccc(NCc2ccc(Br)cc2)cc1 | resazurin | 72 h | > 100 µM
CCCCn1cnc2ccc(-c3ccc(NC(=O)Nc4ccccc4)nc3)cc2c1=O | CCK-8 | 72 h | 1.24 µM
COc1ccc(NC(=O)Nc2nc3cc(-c4ccc5ncn(CCN(C)C)c(=O)c5c4)ccc3s2)cc1 | MTT | 72 h | 5.46 µM
CC(=O)O[C@@]12CO[C@@H]1C[C@H](O)[C@@]1(C)C(=O)[C@H](O)C3=C(C)[C@@H](OC(=O)[C@H](O)[C@@H](NC(=O)OC(C)(C)C)c4ccccc4)C[C@@](O)([C@@H](OC(=O)c4ccccc4)[C@H]21)C3(C)C | MTT | 24 h | > 60 µg/mL
CCCCC(=O)Nc1ccc(-c2cnc3ncn(CCC)c(=O)c3c2)cn1 | CCK-8 | 72 h | > 10 µM
CNC(=S)N/N=C/c1cccc2cc3ccccc3nc12 | MTT | 48 h | 26.9 µM
O=C(Nc1ccc(-c2ccc3ncn(Cc4ccc5c(c4)OCO5)c(=O)c3c2)cn1)c1ccccc1 | CCK-8 | 72 h | > 10 µM
COc1cccc(NC(=O)Cn2cc(COc3ncnc4[nH]cnc34)nn2)c1 | MTT |  | 30.2 µM
CCCCC(=O)Nc1ncc(-c2ccc3ncn(CCC)c(=O)c3c2)cn1 | CCK-8 | 72 h | 1.25 µM
NS(=O)(=O)c1ccc(-n2nc(C(=O)NN=Cc3ccc(O)cc3)cc2-c2ccccc2)cc1 | fluorescence | 48 h | 7.9 µM
O=C(O)c1ccc(NCc2cccc(C(F)(F)F)c2)cc1 | resazurin | 72 h | > 100 µM
CCCCn1cnc2ccc(-c3ccc(NC(=O)CCC)nc3)cc2c1=O | CCK-8 | 72 h | 3.19 µM
O=C(NCCc1ccccc1)Nc1nc2cc(-c3ccc4ncn(CCN5CCOCC5)c(=O)c4c3)ccc2s1 | MTT | 72 h | 4.92 µM
CCCCC(=O)Nc1ccc(-c2ccc3ncn(CCCC)c(=O)c3c2)cn1 | CCK-8 | 72 h | 0.87 µM
Cc1cc(NS(=O)(=O)c2ccc(NC(=O)/C(C#N)=C/c3ccncc3)cc2)no1 | MTT | 48 h | 196 µM
O=C(C=Cc1cccs1)c1ccc(OCCCOc2ccc(C(=O)C=Cc3cccs3)cc2)cc1 | MTT | 48 h | 115 µM
CCCn1cnc2ccc(-c3ccc(N4CCCCC4=O)nc3)cc2c1=O | CCK-8 | 72 h | > 10 µM
CNC(=O)c1cc(Oc2ccc(NC(=O)Nc3ccc(Cl)c(C(F)(F)F)c3)cc2)ccn1 | MTT | 48 h | 12.2 µM
